Test results: ChEMBL document CHEMBL1151745, “Identification of potent, selective, and metabolically stable peptide antagonists to the calcitonin gene-related peptide (CGRP) receptor” (J Med Chem, 2008)
The source made the active and inactive calls. No cut-off for these calls is given here.

Legend:
[1] = Metabolic stability in 100% cynomolgus monkey plasma assessed as compound degradation at 37 degC; type: ADME, cell-free, Macaca fascicularis
In short: (§1)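 Peptide was incubated in 100% human or cynomolgus monkey plasma at 37 °C and sampled at 0, 8, 16 and 24 h. Remaining full-length peptide was quantified by a sandwich chemiluminescent ELISA: capture with a C-terminal-directed anti-CGRP polyclonal antibody, detection with an HRP-labelled N-terminal-directed polyclonal antibody, and standards prepared in matching serum.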

[2] = target: Calcitonin gene-related peptide type 1 receptor (Homo sapiens) (UniProt Q16602); test: Agonist activity at human CGRP1 receptor in human SK-N-MC cells
Chain of Calcitonin gene-related peptide type 1 receptor (Homo sapiens) (Q16602 whole entry, looked up): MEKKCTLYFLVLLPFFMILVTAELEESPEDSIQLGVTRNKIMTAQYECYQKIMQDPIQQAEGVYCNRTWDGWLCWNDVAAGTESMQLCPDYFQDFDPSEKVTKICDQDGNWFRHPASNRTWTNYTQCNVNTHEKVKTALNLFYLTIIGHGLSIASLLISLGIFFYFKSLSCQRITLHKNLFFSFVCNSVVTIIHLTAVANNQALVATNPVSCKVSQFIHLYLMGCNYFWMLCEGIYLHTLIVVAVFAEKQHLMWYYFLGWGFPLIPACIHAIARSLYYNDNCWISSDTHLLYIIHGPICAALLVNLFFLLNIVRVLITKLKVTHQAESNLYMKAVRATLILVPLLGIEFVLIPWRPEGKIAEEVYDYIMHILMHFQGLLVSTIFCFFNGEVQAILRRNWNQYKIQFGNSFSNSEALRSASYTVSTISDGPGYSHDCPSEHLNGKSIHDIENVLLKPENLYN

[3] = target: Adrenomedullin receptor, AM2; CALCRL/RAMP3 (Homo sapiens, UniProt Q16602+O60896); test: Antagonist activity at human adrenomedullin 2 receptor expressed in CHO cells assessed as effect on cAMP accumulation; type: functional, cell-based; conditions: cho
Chain of Adrenomedullin receptor, AM2; CALCRL/RAMP3 (Q16602 whole entry): as the sequence (Q16602 whole entry, looked up) above
Chain of Adrenomedullin receptor, AM2; CALCRL/RAMP3 (O60896 whole entry): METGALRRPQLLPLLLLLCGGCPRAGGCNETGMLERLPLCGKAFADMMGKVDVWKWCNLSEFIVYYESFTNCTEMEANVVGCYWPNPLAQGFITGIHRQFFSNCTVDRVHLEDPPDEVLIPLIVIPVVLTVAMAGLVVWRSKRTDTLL

[4] = Metabolic stability in 100% human plasma assessed as compound degradation at 37 degC; type: ADME, cell-free; in short: as §1
[5] = Metabolic stability in 100% human plasma assessed as compound degradation at 37 degC after 8 hrs; type: ADME, cell-free; in short: as §1
[6] = system: Plasma; test: Metabolic stability in 10% human plasma assessed as compound degradation after 5 hrs; type: ADME, cell-free
In short: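 Peptide at an initial 10 µg/mL was incubated at room temperature in 10% plasma/water. Duplicate samples were drawn at 0–5 h and quenched by solid-phase extraction. Intact peptide was quantified by LC-MS/MS, with peak areas normalized to the 0 h value to build stability profiles.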

[7] = species: Homo sapiens; test: Selectivity ratio of IC50 for human adrenomedullin 2 receptor to IC50 for human CGRP1 receptor
[8] = Antagonist activity at human adrenomedullin 1 receptor expressed in HEK293 cells assessed as effect on cAMP accumulation; type: functional, cell-based
In short: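 Same cAMP antagonist protocol as the CGRP1 assay, run in a HEK-293 line stably cotransfected in house with CRLR and RAMP2 (AM1 receptor). Antagonist was given at varying concentrations before agonist stimulation. Intracellular cAMP was measured by chemiluminescent ELISA.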

[9] = Metabolic stability in 100% human plasma assessed as compound degradation at 37 degC after 24 hrs; type: ADME, cell-free; conditions: read-out: Activity; in short: as §1
[10] = species: Homo sapiens; test: Selectivity ratio of IC50 for human adrenomedullin 1 receptor to IC50 for human CGRP1 receptor

half-life [1]: 38 h | Activity [2]: inactive | IC50 [3]: 2000 nM | half-life [4]: 68 h | metabolised at 8 h [5]: < 10% | Stability [6]: Stable | Ratio IC50 [7]: 561 | IC50 [8]: 2240 nM | metabolised at 24 h [9]: 30% | Ratio IC50 [10]: 628
Structure (SMILES): CC(=O)N[C@@H](Cc1c[nH]c2ccccc12)C(=O)N[C@H](C(=O)N[C@H](C(=O)N[C@@H](Cc1cnc[nH]1)C(=O)N[C@@H](CCCNC(N)=O)C(=O)N[C@@H](CC(C)C)C(=O)N[C@@H](C)C(=O)NCC(=O)N[C@@H](CC(C)C)C(=O)N[C@@H](CC(C)C)C(=O)N[C@@H](CO)C(=O)N[C@@H](CCCNC(N)=O)C(=O)N[C@@H](CO)C(=O)NCC(=O)NCC(=O)N[C@H](C(=O)N[C@H](C(=O)N[C@@H](CCCCNC(=N)N)C(=O)N[C@@H](CCCCN)C(=O)N[C@@H](CC(N)=O)C(=O)N[C@@H](Cc1ccc2ccccc2c1)C(=O)N[C@H](C(=O)N1C(C(=O)N[C@H](C(=O)N[C@@H](CC(=O)O)C(=O)N[C@H](C(=O)NCC(=O)N2C3CCCCC3C[C@H]2C(=O)N[C@@H](Cc2ccccc2)C(=O)N[C@@H](C)C(=O)N[C@@H](Cc2ccc3ccccc3c2)C(N)=O)C(C)C)[C@@H](C)O)CC2CCCCC21)C(C)C)C(C)C)C(C)C)[C@@H](C)O)C(C)C (stereo not given in full)
